How the values were obtained:
[1] = test system: Trypanosoma brucei brucei; test: Antitrypanosomal activity against blood stream form of Trypanosoma brucei brucei 427 assessed as parasite growth inhibition incubated for 48 hrs by alamar blue dye based assay; assay type: functional, organism-based; details: Trypanosoma brucei, 427, 48 h
Method in brief: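 Bloodstream-form BSF 427 parasites in HMI-9 with 10% heat-inactivated FBS and penicillin/streptomycin, 37 °C, 5% CO₂; 10 000 cells/well initial inoculum; serial 3-fold dilutions in triplicate; Alamar Blue read at 48 h. Pentamidine control.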

[2] = Cytotoxicity against human WIL2-NS cells assessed as reduction in cell viability after 48 hrs by alamar blue dye based assay
Method in brief: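 CRL-8155 lymphocytic cells in RPMI with 10% heat-inactivated FBS, 2 mM L-glutamine, 0.4 mM sodium pyruvate, penicillin/streptomycin, 37 °C, 5% CO₂; 30 000 cells/well; quadruplicate serial 3-fold dilutions from 50 µM (or 25 µM); AlamarBlue at 48 h, 50 µM quinacrine as background; percent inhibition versus untreated wells; single experiment.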

[3] = Cytotoxicity against human HepG2 cells assessed as reduction in cell viability after 48 hrs by alamar blue dye based assay
[4] = test system: mitochondrial MetRS (mitochondrial protein synthesis); test: Selectivity index, ratio of EC50 for inhibition of mitochondrial MetRS-mediated mitochondrial protein synthesis in human HepG2 cells to EC50 for antitrypanosomal activity against blood stream form of Trypanosoma brucei brucei 427; assay type: toxicity, cell-based; details: read-out: Ratio EC50
[5] = biological target: T1, Methionine--tRNA ligase, mitochondrial (Homo sapiens, UniProt Q96GW9); test: Inhibition of mitochondrial MetRS-mediated mitochondrial protein synthesis in human HepG2 cells measured after 6 days by ELISA; assay type: cell-based
T1 sequence (Q96GW9 whole entry): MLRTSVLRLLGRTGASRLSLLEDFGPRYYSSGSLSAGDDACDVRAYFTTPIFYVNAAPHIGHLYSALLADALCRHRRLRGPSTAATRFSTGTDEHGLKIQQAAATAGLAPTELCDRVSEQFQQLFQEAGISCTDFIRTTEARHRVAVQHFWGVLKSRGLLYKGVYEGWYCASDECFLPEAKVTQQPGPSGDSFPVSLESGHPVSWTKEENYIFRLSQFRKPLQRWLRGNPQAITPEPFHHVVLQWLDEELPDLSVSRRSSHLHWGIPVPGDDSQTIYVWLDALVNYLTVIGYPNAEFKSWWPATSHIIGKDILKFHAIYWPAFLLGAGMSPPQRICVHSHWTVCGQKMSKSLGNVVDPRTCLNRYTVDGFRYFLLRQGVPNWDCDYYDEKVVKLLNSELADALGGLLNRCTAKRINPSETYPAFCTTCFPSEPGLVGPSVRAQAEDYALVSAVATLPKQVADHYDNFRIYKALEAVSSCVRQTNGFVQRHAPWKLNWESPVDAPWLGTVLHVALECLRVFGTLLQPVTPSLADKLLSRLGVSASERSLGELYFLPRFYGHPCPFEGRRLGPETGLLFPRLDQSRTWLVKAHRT
Method in brief: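 HepG2 seeded 6000 cells/well on collagen-coated plates, grown 24 h in DMEM/F12 with 10% FBS, pyruvate, antibiotics; then serial 3-fold dilutions from 25 µM in duplicate, 6 days at 37 °C, medium with compound refreshed every 48 h; paraformaldehyde-fixed, COX-1 quantified by in-cell ELISA. Chloramphenicol control.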

[6] = Ratio of drug level in brain to plasma in Swiss Webster mouse at 5 mg/kg, ip measured after 60 mins by LC-MS analysis; assay type: ADME, organism-based; details: 1 h
Method in brief: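 Swiss Webster mice, triplicate, 5 mg kg⁻¹ IP in 7% Tween80, 5% DMSO, 3% EtOH in saline; plasma and brain collected 1 h post-dose; brain homogenized in water, extracts measured by LC-MS/MS; brain levels corrected for 3% v/w blood content.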

| SMILES | EC50 [1] [µM] | CC50 at 48 h [2] [µM] | CC50 at 48 h [3] [µM] | selectivity ratio [4] | EC50 [5] [µM] | BPR [6] [%] |
| --- | --- | --- | --- | --- | --- | --- |
| CCn1c(Cc2ccc(Cl)cc2Cl)cn(Cc2nc3c(F)cccc3[nH]2)c1=O | 0.031 | 45 | > 50 | – | – | – |
| Clc1cc(Cl)cc(-c2cccc3nc(Cc4nc5nc(Cl)ccc5[nH]4)cn23)c1 | 0.196 | – | – | – | – | – |
| CCn1c(Cc2ccc(Cl)cc2Cl)cn(Cc2nc3ncccc3[nH]2)c1=O | 0.017 | > 50 | > 50 | – | – | – |
| CCn1c(Cc2ccc(Cl)cc2Cl)cn(Cc2nc3cc(Cl)c(F)cc3[nH]2)c1=O | 0.22 | 20.9 | 29.8 | – | – | – |
| CCOc1ccc(-c2cccc3nc(Cc4nc5nc(Cl)ccc5[nH]4)cn23)c(Cl)c1 | 1.9 | – | – | – | – | – |
| COc1ccc(-c2nccn3c(=O)n(Cc4nc5nc(Cl)ccc5[nH]4)cc23)c(Cl)c1 | 0.031 | > 50 | > 50 | – | – | – |
| CC(C)n1c(Cc2ccc(Cl)cc2Cl)cn(Cc2nc3nc(F)ccc3[nH]2)c1=O | 0.0023 | > 50 | > 50 | – | – | – |
| O=c1n(Cc2nc3nc(Cl)ccc3[nH]2)cc(Cc2ccc(Cl)cc2Cl)n1CC(F)F | 0.003 | > 50 | > 50 | 143 | 0.43 | 0 |
| COc1cc(-c2cccc3nc(Cc4nc5nc(F)ccc5[nH]4)cn23)c(Cl)cc1Cl | 0.0084 | 10.4 | > 50 | 203 | 1.75 | 0.6 |
| COc1ccc(-c2cccn3cc(Cc4nc5nc(Cl)ccc5[nH]4)nc23)c(Cl)c1 | > 2 | – | – | – | – | – |
| CCn1c(Cc2ccc(Cl)cc2Cl)cn(Cc2nc3cc(Cl)ccc3[nH]2)c1=O | 0.069 | 27.1 | 45.3 | – | – | – |
| COc1cc(-c2cccc3nc(Cc4nc5nc(Cl)ccc5[nH]4)cn23)c(Cl)cc1Cl | 0.0035 | 9.5 | > 50 | 145 | 0.507 | 0 |
| CCn1c(Cc2ccc(Cl)cc2Cl)cn(Cc2nc3c(Cl)cc(Cl)cc3[nH]2)c1=O | 1.6 | 38.2 | 43.7 | – | – | – |
| CCn1c(Cc2ccc(Cl)cc2Cl)cn(Cc2nc3c(Cl)cccc3[nH]2)c1=O | 0.21 | > 50 | > 50 | – | – | – |
| COc1cc(Cl)c(-c2cccc3nc(Cc4nc5nc(F)ccc5[nH]4)cn23)cc1OC | 0.0072 | > 25 | > 25 | 45 | 0.316 | 0 |
| Cc1ccc(-c2cccc3nc(Cc4nc5nc(Cl)ccc5[nH]4)cn23)c(Cl)c1 | > 2 | – | – | – | – | – |
| CCn1c(Cc2ccc(Cl)cc2Cl)cn(Cc2nc3cc(Cl)c(Cl)cc3[nH]2)c1=O | 0.66 | 31.6 | 31.3 | – | – | – |
| CCn1c(Cc2ccc(Cl)cc2Cl)cn(Cc2nc3cc(C(F)(F)F)ccc3[nH]2)c1=O | > 2 | > 50 | > 50 | – | – | – |
| COc1ccc(-c2cccc3nc(Cc4nc5nc(Cl)ccc5[nH]4)cn23)c(Cl)c1 | 0.024 | 13 | > 50 | – | – | – |
| CCCn1c(Cc2ccc(Cl)cc2Cl)cn(Cc2nc3nc(Cl)ccc3[nH]2)c1=O | ≤ 0.0009 | 37.8 | 26.4 | – | – | – |

| SMILES | EC50 [1] [µM] | CC50 at 48 h [2] [µM] | CC50 at 48 h [3] [µM] | selectivity ratio [4] | EC50 [5] [µM] | BPR [6] [%] |
| --- | --- | --- | --- | --- | --- | --- |
| CCn1c(Cc2ccc(OC)cc2Cl)cn(Cc2nc3nc(F)ccc3[nH]2)c1=O | 0.0018 | > 50 | > 50 | 42 | 0.075 | 0 |
| CCn1c(Cc2ccc(Cl)cc2Cl)cn(Cc2nc3nc(Cl)ccc3[nH]2)c1=O | 0.0016 | > 50 | > 50 | 26 | 0.042 | 9.6 |
| O=c1n(Cc2nc3nc(F)ccc3[nH]2)cc(Cc2ccc(Cl)cc2Cl)n1C1CCOCC1 | 0.0058 | > 50 | > 50 | – | – | – |
| O=c1n(Cc2nc3nc(F)ccc3[nH]2)cc(Cc2ccc(Cl)cc2Cl)n1CC1(O)CCOCC1 | 0.0046 | > 50 | > 50 | – | – | – |
| COc1ccc(-c2cccc3nc(Cc4nc5nc(F)ccc5[nH]4)cn23)c(Cl)c1 | 0.059 | 15.7 | > 50 | – | – | – |
| COc1ccc(-c2cncc3nc(Cc4nc5nc(Cl)ccc5[nH]4)cn23)c(Cl)c1 | 0.032 | > 50 | > 50 | – | – | – |
| CCN(CC)CCCC(C)Nc1c2ccc(Cl)cc2nc2ccc(OC)cc12 (stereo not given) [QUINACRINE] | – | 4.8 | 7.6 | – | – | – |
| N=C(N)c1ccc(OCCCCCOc2ccc(C(=N)N)cc2)cc1 [PENTAMIDINE] | 0.0017 | – | – | – | – | – |
| O=c1n(Cc2nc3nc(F)ccc3[nH]2)cc(Cc2ccc(Cl)cc2Cl)n1C1CCCCC1 | 0.016 | 30.4 | 33.2 | – | – | – |
| CCn1c(Cc2ccc(Cl)cc2Cl)cn(Cc2nc3c(F)c(F)ccc3[nH]2)c1=O | 0.026 | 41 | 40.6 | – | – | – |
| Clc1ccc(-c2cccc3nc(Cc4nc5nc(Cl)ccc5[nH]4)cn23)c(Cl)c1 | 0.064 | 16.1 | 43.2 | – | – | – |
| O=C(N[C@H](CO)[C@H](O)c1ccc([N+](=O)[O-])cc1)C(Cl)Cl [CHLORAMPHENICOL] | – | – | – | – | 7.9 | – |
| COc1ccc(Cc2cn(Cc3nc4nc(Cl)ccc4[nH]3)c(=O)n2CC(F)F)c(Cl)c1 | 0.0036 | > 50 | > 50 | – | – | – |
| O=c1n(Cc2nc3nc(F)ccc3[nH]2)cc(Cc2ccc(Cl)cc2Cl)n1CC1CCOCC1 | 0.003 | > 50 | > 50 | – | – | – |
| FC(F)(F)c1ccc(-c2cccc3nc(Cc4nc5nc(Cl)ccc5[nH]4)cn23)c(Cl)c1 | 1.78 | – | – | – | – | – |
| CCn1c(Cc2ccc(Cl)cc2Cl)cn(Cc2nc3cc(C)ccc3[nH]2)c1=O | 0.11 | > 50 | > 50 | – | – | – |
| CCn1c(Cc2ccc(Cl)cc2Cl)cn(Cc2nc3ccccc3[nH]2)c1=O | 0.04 | > 50 | > 50 | – | – | – |
| CCn1c(Cc2ccc(Cl)cc2Cl)cn(Cc2nc3ccccc3o2)c1=O | > 2 | > 50 | > 50 | – | – | – |
| CCn1c(Cc2ccc(Cl)cc2Cl)cn(Cc2nc3cnccc3[nH]2)c1=O | 0.39 | > 50 | > 50 | – | – | – |

From ChEMBL document CHEMBL4699413, “Structure-guided discovery of selective methionyl-tRNA synthetase inhibitors with potent activity against Trypanosoma brucei” (RSC Med Chem, 2020)
